Screening data as filed in PubChem.
ALR inh – human ALR oxidase inhibition via reduced H2O2. 290,000 compounds, 3.8% hits. P55789. AID 485317. purified ALR, DTT oxidation, H2O2 HRP-luminol luminescence. inhibition, % (test concentration not listed);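 active = mean replicate inhibition above about 79%, with every replicate also reaching it, limit read from the data; inconclusive = only one of the two criteria met; inactive = mean below limit and not every replicate reaching it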
FAS-TE inh – FAS thioesterase (human) inhibition; 360,000 compounds, 0.67% hits; inhibition, % at 15 µM; P49327; recombinant FAS-TE, OMFH fluorogenic substrate, fluorescence endpoint;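 active = compounds whose normalised, plate-corrected inhibition of enzyme fluorescence in the single-dose primary screen is 50% or more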
UCH37 DUB inh – blocks the human deubiquitinase UCH37. Q9Y5K5. purified proteasome/UCH37, Ub-AMC cleavage fluorescence. inhibition, % (test concentration not listed). 330,000 compounds, 0.33% hits;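 active = mean inhibition over replicate wells above about 20%, limit read from the data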
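Signal – fluorescence, ex 355 nm, em 460 nm · System – Proteasome-bound UCH37 · Input – 0.15 nM proteasome as dispensed · Timing – 30 min preincubation with enzyme, 25 min cleavage at room temperature · Read-out basis – percent inhibition of cleavage signal versus uninhibited and no-proteasome wells · Medium – Tris-HCl pH 7.4 with ATP-MgCl2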
M18AAP inhibitor – blocks P. falciparum M18 aspartyl aminopeptidase. 290,000 compounds, 1.2% hits. AID 1822. recombinant PfM18AAP, H-Glu-NHMec fluorogenic cleavage. inhibition, % at 7.35 µM;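 active = inhibition above the campaign mean inhibition over all tested compounds plus 3 SD, cut at about 28% in these data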
Rtt109 HAT inh – inhibitors of Candida albicans Rtt109/Vps75 histone acetyltransferase; Q5AAJ8; purified Rtt109/Vps75, ThioGlo CoA-SH fluorescence, 4 h; inhibition, % at 34.9 µM; 330,000 compounds, 0.16% hits; AID 540336;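 active = inhibition of at least 50% in every replicate; inconclusive = best replicate reaches 50% inhibition but some replicates fall short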
HDAC3 inh – human HDAC3 inhibition; recombinant HDAC3, fluorogenic peptide/trypsin coupled, fluorescence; 320,000 compounds, 0.15% hits; O15379; inhibition, % at 8.3 µM; in the data active = inhibition above about 26%, passing the limit was not always enough; inconclusive = no clear call, values can overlap the other calls
Hits are given with their value; 0 = inactive; ? = inconclusive; - = no result shown; + = active, no number. A selection: hits, their analogues and other compounds. The true share with any hit is near 4.6%.

SMILES	ALR inh	FAS-TE inh	UCH37 DUB inh	M18AAP inhibitor	Rtt109 HAT inh	HDAC3 inh
C/C(C=NNC(=O)CSc1n[nH]c(=O)[nH]c1=O)=C\c1ccccc1	-	-	0	-	-	-
O=C(Nc1ccccn1)c1nc(-c2ccccc2)n(-c2ccccc2)n1	0	0	0	0	0	0
CC(=NNc1ccc(C(=O)O)cc1)c1ccc(S(=O)(=O)NCc2ccco2)cc1	-	-	0	-	-	-
CCc1nnc(NN=Cc2c(C)[nH]c3ccccc23)n1N	-	-	0	-	-	-
C#CCOCCOCCOCCNc1nc(N2CCN(C(=O)CCCCCCCCCCNC(=O)[C@@H](CCSC)n3cc(CCO)nn3)CC2)nc(N2CCN(C(=O)CCCCCCCCCCNC(=O)[C@H](CCCN=C(N)N)n3cc(C[C@@H](C)CC)nn3)CC2)n1	0	0	-	-	?	69
Cc1ccccc1N1C(S)=C(C#N)C(=O)NC1c1cccs1 (centres undefined)	0	0	0	0	+	0
O=[N+]([O-])c1cc(Br)cc(C=Nn2cnnc2)c1O	-	-	0	-	-	-
Cc1ccc(SC(=O)COc2ccccc2C)cc1	98.8	0	0	0	0	0
O=C1CC(c2ccc(O)cc2)Oc2cc(O)cc(O)c21 (centres undefined)	99	0	0	0	0	0
CCCN1CNc2c(c(=O)[nH]c(=S)n2CCc2ccccc2)C1	91	0	0	0	0	0
COc1ccccc1N1CCN(N=Cc2sccc2C)CC1	-	-	0	-	-	-
COCCCNC(=S)N1CCN(c2ccccc2)CC1	97.1	0	0	0	0	0
Cc1cc(/C=C2/C(=N)N3C(=NC2=O)SN=C3S(C)(=O)=O)c(C)n1-c1ccccc1F	91.0	0	-	0	?	0
O=C(O)c1ccccc1C=NNc1ccc(S(=O)(=O)N2CCCC2)cc1[N+](=O)[O-]	-	-	0	-	-	-
Cc1cc(N)c(NC2=CC(=O)CC(C)(C)C2)cc1C	98.5	0	0	0	0	0
CN(C)c1ccc(C=NNS(=O)(=O)c2ccc(Br)cc2)cc1	-	-	0	-	-	-
NC(=O)C1CCN(C(=O)CSc2nc3ccccc3s2)CC1	98	0	0	0	0	0
Cc1ccccc1C(=O)ON=Cc1c(N2CCOCC2)n(C)c2ccccc12	-	-	0	-	-	-
CCc1ccc(N=C2NC(=O)/C(=C/c3cc(Br)c(OCC(=O)O)c(OC)c3)S2)cc1	97.7	0	-	0	0	0
Cc1c(Cc2ccccc2)c(=O)oc2cc(OCC(=O)N3CCC(C(=O)O)CC3)ccc12	93	0	0	0	0	0
Cc1ccc(C(=O)NC(=S)NNC(=O)c2cccc([N+](=O)[O-])c2)cc1	98.8	0	0	0	0	0
CC(=NNC(=O)c1ccccc1)c1cc2cc([N+](=O)[O-])ccc2oc1=O	-	-	0	-	-	-
COCCNC(=S)N(CCO)Cc1cc2cc3c(cc2[nH]c1=O)OCCO3	0	0	0	0	0	32
O=C(CCN1CCOCC1)c1ccc2c(c1)OCCO2	0	0	0	0	0	0
CCCCC(=O)Nc1ccc(C(N)=O)cc1	0	0	0	0	0	0
SMILES	ALR inh	FAS-TE inh	UCH37 DUB inh	M18AAP inhibitor	Rtt109 HAT inh	HDAC3 inh
COc1ccc([C@@H]2[C@@H]3C(=O)N(C(C)(C)C)C(=O)[C@@H]3[C@]3(CC(C)C)C(=O)N(c4cccc(F)c4)C(=O)N23)cc1	0	0	0	-	0	0
Cc1cc(C=NNC(=O)COc2cccc3cccnc23)c(C)n1-c1ccccc1	-	-	0	-	-	-
CC(=O)Oc1oc(-c2ccccc2)nc1C=Nc1ccccn1	-	-	0	-	-	-
CC(=Nc1cccc(O)c1)c1sc2ccccc2c1O	0	0	0	31.0	0	0
O=C(COc1ccc(Br)cc1)NN=C1SCC(=O)N1Cc1ccco1	-	-	0	-	-	-
O=C(CSCc1cccc(F)c1)N1CCN(c2ccccc2)CC1	98	0	0	0	0	0
COc1ccc(C(=O)n2cc(C(=O)c3cc(C)ccc3O)cn2)cc1OC	0	0	0	0	0	52.8
Cc1cc(SCc2ccc(Cl)cc2Cl)nc(=O)[nH]1	98	0	0	0	0	0
CCCNC(=O)c1ccc(N2CCC3(CC2)CC(c2cccc(Br)c2)=NO3)c(NC(=O)c2ccc(Br)cc2)c1	0	0	0	-	0	0
CCCS(=O)(=O)N1CCCC(C(=O)NCCN(CC)CC)C1 (centres undefined)	0	0	0	0	0	0
Cc1ccc2nc(C)c(C(=O)NN=Cc3ccc(N4CCOCC4)cc3)cc2c1	-	-	0	-	-	-
Oc1ccc(N2CCN(C(c3cccnc3)c3nnnn3Cc3ccccc3)CC2)cc1 (centres undefined)	99	0	0	0	0	0
C=CCNC(=S)/C(=C(\[O-])c1ccc(Cl)cc1)[n+]1ccccc1	98	0	0	0	0	0
Cc1ccc(S(=O)(=O)NN2C(=O)/C(=C/c3ccc(C(=O)O)cc3)SC2=S)cc1	0	0	21	0	0	0
CC(=O)N1CCN=C1SCc1ccc(C(F)(F)F)cc1	99.0	0	0	0	0	0
CCn1c(SCC(=O)NN=Cc2ccccc2OCC(=O)O)nnc1-c1ccc(C)cc1	-	-	0	-	-	-
Cc1ccc(NC2CCCN(C(=O)c3snnc3C)C2)cc1C (centres undefined)	99	0	0	0	0	0
N#CC1=C(N)OC2=C(C(=O)CCC2)C1c1ccc2c(c1)OCO2 (centres undefined)	0	0	0	0	0	0
Cc1ccc(/C=C2\SC(=S)N(NS(=O)(=O)c3ccc(C)cc3)C2=O)cc1	0	0	0	0	0	0
O=C(Cc1c[nH]c2ccccc12)N/N=C/c1ccc(F)cc1	0	0	-	0	0	0
Cc1ccccc1Nc1nc(CSc2nnc(-c3ccoc3C)n2C)cs1	97	0	0	0	0	0
C#CCOCCOCCOCCNc1nc(N2CCN(C(=O)CCCCCCCCCCNC(=O)[C@H]([C@@H](C)CC)n3cc(CCCCN=C(N)N)nn3)CC2)nc(N2CCN(C(=O)CCCCCCCCCCNC(=O)[C@H](CCCN=C(N)N)n3cc(C[C@@H](C)CC)nn3)CC2)n1	0	-	-	-	-	0
N#CC(C#N)=C1C=C2C=C(N3CCCCC3)CCC2CC1 (centres undefined)	99.2	-	0	0	-	0
O/N=C/c1cccn1-c1ccc(O)cc1	99.1	0	-	0	0	0
CC(=O)Nc1ccc(S(=O)(=O)NNc2cccc(C)c2)cc1	98.7	0	0	0	0	0
CCOc1ccc(Nc2nc3ccccc3n2C)cc1	93.6	0	0	-	0	0
COC(=O)Nc1cc([N+](=O)[O-])ccc1OC	0	0	0	0	0	0
C[C@@H]1C(c2ccccc2)=NN(c2ccc(Br)cc2)[C@H]1C(=O)N1CCOC1=O	-	0	0	-	0	-
COC(=O)c1c(C)[nH]c(C(=O)N2CCN(c3ccc(OC)cc3)CC2)c1C	95.6	-	-	0	-	0
COc1ccc(NC(=O)CSc2ccc(NC(C)=O)cc2)cc1S(=O)(=O)N1CCCCC1	99	0	0	0	0	0
